Laboratory results published in paper PMC6421850 (The Journal of organic chemistry, 2018).
Read-outs that look alike come from different tables or passages of the source.

Tests used:
[1] = tested on: A549 (lung carcinoma); assay: Antiproliferative activity, SRB assay, A549; format: cell-based, human
[2] = tested on: MDA-MB-231 (triple-negative breast cancer); assay: Antiproliferative activity, SRB assay, MDA-MB-231; format: cell-based, human
[3] = tested on: MCF-7 (estrogen receptor-positive and HER2-negative breast cancer); assay: Antiproliferative activity, SRB assay, MCF-7; format: cell-based, human
[4] = tested on: KB (epidermoid carcinoma of the nasopharynx); assay: Antiproliferative activity, SRB assay, KB; format: cell-based, human; conditions: read-out: IC50 KB
[5] = tested on: MDA-MB-231 cells; assay: Cell cycle analysis by flow cytometry; format: cell-based, human; conditions: MDA-MB-231, 24 h; for accumulation of sub-G1 cells: dose-dependent; for effect on cell cycle progression: flow cytometry, PI staining; for propidium iodide (PI) signals: higher concentrations
How it was run: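 MDA-MB-231 cells were exposed to test compound for 24 h at the indicated concentrations, with DMSO as vehicle control. DNA content was stained with propidium iodide/RNase. Cell-cycle distribution, including the sub-G1 fraction, was read by flow cytometry.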

[6] = tested on: KB-VIN (P-gp-overexpressing MDR subline of KB); assay: Antiproliferative activity, SRB assay, KB-VIN; conditions: read-out: IC50 KB-VIN, 50% reduction relative to untreated cells
[7] = tested on: horse's blood (red blood cells); assay: In vitro hemolytic assay; format: cell-based; conditions: up to 500 μM
[8] = tested on: MDA-MB-231 cells; assay: Immunocytochemistry; format: cell-based, human; conditions: MDA-MB-231, 24 h
How it was run: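 MDA-MB-231 cells were seeded on chamber slides 24 h before a 24 h exposure, with 0.1% DMSO as control. Cells were fixed in 4% paraformaldehyde/PBS and permeabilised with 0.5% Triton X-100. They were probed with mouse anti-α-tubulin, then FITC anti-mouse IgG, with DAPI for nuclei. Confocal projections used 12–18 sections at 0.6–1 μm intervals. Each concentration was repeated at least twice.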

[9] = tested on: KB-VIN (P-gp-overexpressing MDR subline of KB)
[10] = tested on: all tested human tumor cell lines, including MDR subline; assay: Antiproliferative activity, all tested human tumor cell lines; format: cell-based; conditions: read-out: IC50 values against all tested human tumor cell lines
[11] = read-out: IC50 A549, SRB assay, 50% reduction relative to untreated cells
[12] = read-out: IC50 MDA-MB-231, SRB assay, 50% reduction relative to untreated cells
[13] = read-out: IC50 MCF-7, SRB assay, 50% reduction relative to untreated cells
[14] = SRB assay, 50% reduction relative to untreated cells
[15] = Homo sapiens, A549, read-out: IC50 A549
[16] = Homo sapiens, MDA-MB-231, read-out: IC50 MDA-MB-231
[17] = Homo sapiens, MCF7, read-out: IC50 MCF-7

Molecule | IC50 [1, 11] | IC50 [2, 12] | IC50 [3, 13] | IC50 [4, 14] | IC50 [1, 15] | IC50 [2, 16] | IC50 [3, 17] | IC50 ([4]; Homo sapiens) | IC50 [10] | accumulation of sub-G1 cells [5] | effect on cell cycle progression [5] | propidium iodide (PI) signals [5] | IC50 [6] | hemolytic activity (in words) [7] | cell morphology (microtubules, chromatin) ([8]; 1.5 μM (3-fold IC50)) | cell morphology (microtubules, chromatin) ([8]; 4.9 μM (10-fold IC50)) | induction of apoptosis ([8]; 1.5 and 4.9 μM) | IC50 [9]
C=CC(=C)CC[C@]1(C)[C@H](C)C[C@H](OC)[C@@]23C(=C[C@H](OC(=O)CC)C[C@@H]12)[C@@H](OC(C)=O)O[C@H]3OC(C)=O [Compound 4, (2R,5S,6S,8R,9R,10S,18R,−19S)-18,19-di-O-acetyl-18,19-epoxy-6-methoxy-2-propionyloxy-cleroda-3,13(16),14-triene] | 4600 nM | 4950 nM | 4940 nM | 5190 nM |  |  |  |  |  |  |  |  | 4920 nM |  |  |  |  | 
C=CC(=C)CC[C@]1(C)[C@H](C)C[C@H](OC(=O)CCCCC)[C@@]23C(=C[C@H](O)C[C@@H]12)[C@@H](OC(C)=O)O[C@H]3OC(C)=O [Compound 14, (2R,5S,6S,8R,−9R,10S,18R,19S)-18,19-di-O-acetyl-18,19-epoxy-2-hydroxy-6-hexanoyloxycleroda-3,13(16),14-triene] | 4760 nM | 4730 nM | 5190 nM | 4740 nM |  |  |  |  |  |  |  |  | 4880 nM |  |  |  |  | 
C=CC(=C)CC[C@]1(C)[C@H](C)C[C@H](OC)[C@@]23C(=C[C@H](OC(=O)[C@@H](C)CC)C[C@@H]12)[C@@H](OC(C)=O)O[C@H]3OC(C)=O [Compound 6, (2R,5S,6S,−8R,9R,10S,18R,19S)-18,19-di-O-acetyl-18,19-epoxy-6-methoxy-2-(2′-methylbutanoyloxy)-cleroda-3,13(16),14-triene] | 5040 nM | 4900 nM | 5820 nM | 5230 nM |  |  |  |  |  |  |  |  | 5190 nM |  |  |  |  | 
C=CC(=C)CC[C@]1(C)[C@H](C)C[C@H](OC(=O)CCCCCCCCC)[C@@]23C(=C[C@H](OC(C)=O)C[C@@H]12)[C@@H](OC(C)=O)O[C@H]3OC(C)=O [Compound 9, (2R,5S,6S,8R,9R,10S,18R,19S)-2,18,19-tri-O-acetyl-18,19-epoxy-6-decanoyloxycleroda-cleroda-3,13(16),14-triene] | 40200 nM | 20500 nM | 31700 nM | 19800 nM |  |  |  |  |  |  |  |  | 39200 nM |  |  |  |  | 
C=CC(=C)CC[C@]1(C)[C@H](C)C[C@H](OC)[C@@]23C(=C[C@H](OC(=O)C(C)C)C[C@@H]12)[C@@H](OC(C)=O)O[C@H]3OC(C)=O [Compound 3, (2R,5S,6S,8R,9R,10S,18R,19S)-18,19-di-O-acetyl-18,19-epoxy-6-methoxy-2-isobutanoyloxycleroda-3,13(16),14-triene] | 470 nM | 490 nM | 500 nM | 450 nM |  |  |  |  |  | significant accumulations of sub-G1 cells | no effect on cell cycle progression |  |  |  | normal morphology with intact nuclei and a clear microtubule network | fragmented and dispersed chromatin (arrowhead) with an apoptotic microtubule array | induced apoptosis in a dose-dependent manner | 490 nM

Further lines, with some results ahead:

IC50 [1, 11] | IC50 [2, 12] | IC50 [3, 13] | IC50 [4, 14] | IC50 [1, 15] | IC50 [2, 16] | IC50 [3, 17] | IC50 ([4]; Homo sapiens) | IC50 [10] | Molecule | accumulation of sub-G1 cells [5] | effect on cell cycle progression [5] | propidium iodide (PI) signals [5] | IC50 [6] | hemolytic activity (in words) [7] | cell morphology (microtubules, chromatin) ([8]; 1.5 μM (3-fold IC50)) | cell morphology (microtubules, chromatin) ([8]; 4.9 μM (10-fold IC50)) | induction of apoptosis ([8]; 1.5 and 4.9 μM) | IC50 [9]
4150 nM | 540 nM | 890 nM | 730 nM |  |  |  |  |  | C=CC(=C)CCC1(C)C(C)CC(O)C23C(=CC(OC(=O)C(C)CC)CC12)C(OC(C)=O)OC3OC(C)=O (stereo not drawn) [Compound 17, 18,19-di-O-acetyl-18,19-epoxy-6-hydroxy-2-(2′-methylbutanoyloxy)cleroda-3,13-(16),14-triene] | significant accumulations of sub-G1 cells | no effect on cell cycle progression | decreased unusually and dramatically in all cells | 4070 nM |  |  |  |  | 
580 nM | 450 nM | 660 nM | 530 nM |  |  |  |  |  | caseamembrin S [Compound 16] | significant accumulations of sub-G1 cells | no effect on cell cycle progression | decreased unusually and dramatically in all cells | 900 nM |  |  |  |  | 
450 nM | 430 nM | 440 nM | 420 nM |  |  |  |  |  | C=CC(=C)CCC1(C)C(C)CC(O)C23C(=CC(OC(=O)/C=C/C=C/CCCCC)CC12)C(OC(C)=O)OC3OC(C)=O (stereo not drawn) [Compound 19, corymbulosin A] | except with compound 19 | no effect on cell cycle progression |  | 450 nM | most potent activity but only at the unusually high concentration of 500 μM |  |  |  | 
 |  |  |  | 6.53 nM | 8.36 nM | 12.1 nM | 7.07 nM |  | CC(=O)O[C@H]1C(=O)[C@@]2(C)[C@H]([C@H](OC(=O)c3ccccc3)[C@]3(O)C[C@H](OC(=O)[C@H](O)[C@@H](NC(=O)c4ccccc4)c4ccccc4)C(C)=C1C3(C)C)[C@]1(OC(C)=O)CO[C@@H]1C[C@@H]2O [Paclitaxel, reference compound] |  |  |  |  |  |  |  |  | 
 |  |  |  | 530 nM | 400 nM | 550 nM | 430 nM | 400 to 1000 nM | C=CC(=C)CC[C@]1(C)[C@H]2C[C@@H](OC(=O)C(C)CC)C=C3[C@H](OC(C)=O)O[C@H](OC(C)=O)[C@@]32[C@H](O)C[C@@H]1C (stereo partly drawn) [Compound 18, caseamembrin E] |  |  |  |  |  |  |  |  | 
